According to ChEMBL document CHEMBL3872218, “Synthesis and T-type calcium channel-blocking effects of aryl(1,5-disubstituted-pyrazol-3-yl)methyl sulfonamides for neuropathic pain treatment” (Eur J Med Chem, 2016):
Each block holds one compound with its values, some of them ahead of it.

How the values were obtained:
[1] = target: T1, Voltage-dependent T-type calcium channel subunit alpha-1H (Homo sapiens, UniProt O95180); experiment: Inhibition of Cav3.2 alpha1H (unknown origin) expressed in HEK293 cells assessed as decrease in KCl-induced depolarization mediated intracellular Ca2+ level at 10 uM by fluo3/AM based high throughput screening assay relative to control; type: cell-based
Procedure, shortened: (§1)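 HEK293 cells stably expressing Cav3.1 or Cav3.2 plated at 4 × 10⁴ cells/well and used the next day. Loaded 60 min at room temperature with […] fluo3/AM plus 0.001% Pluronic F-127 in HEPES-buffered saline (1.8 mM CaCl₂, pH 7.4). Ca²⁺ fluorescence read on FDSS6000 as % inhibition, compound at […].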

[2] = target: T2, Voltage-dependent T-type calcium channel subunit alpha-1G (Homo sapiens, UniProt O43497); experiment: Inhibition of Cav3.1 alpha1G (unknown origin) expressed in HEK293 cells assessed as decrease in KCl-induced depolarization mediated intracellular Ca2+ level at 10 uM by fluo3/AM based high throughput screening assay relative to control; type: cell-based; procedure, shortened: as §1
Rattus norvegicus [3] = organism: Rattus norvegicus; experiment: Inhibition of voltage dependent T-type Ca2+ channel in Wistar rat cerebral cortex assessed as reduction in transient inward Ca2+ current at -60 mV holding potential at 500 uM by whole-cell patch clamp method relative to control
N1E-115 = experiment: Inhibition of voltage dependent T-type Ca2+ channel in mouse N1E-115 cells assessed as reduction in transient inward Ca2+ current at 50 uM by whole-cell patch clamp method relative to control; type: cell-based
Rattus norvegicus [4] = experiment: Antineuropathic pain activity in rat spinal nerve ligation model assessed as effect on mechanical allodynia by measuring frequency of paw withdrawal at 100 mg/kg, po measured at 1 hr relative to gabapentin; type: functional
Procedure, shortened: (§2)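 Spinal nerve ligation rats tested 2 weeks after nerve surgery, 100 mg/kg oral, n = 4 per group. Behaviour re-tested at 1, 3 and 5 h after dosing. Mechanical allodynia: von Frey filament applied five times, every 3–4 s, to the hind paw on a wire mesh floor. Cold allodynia: acetone applied to the plantar hind paw on a metal mesh floor.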

Rattus norvegicus [5] = experiment: Antineuropathic pain activity in rat spinal nerve ligation model assessed as effect on mechanical allodynia by measuring frequency of paw withdrawal at 100 mg/kg, po measured at 1 hr relative to control; type: functional; procedure, shortened: as §2
Rattus norvegicus [6] = experiment: Antineuropathic pain activity in rat spinal nerve ligation model assessed as effect on cold allodynia by measuring frequency of paw withdrawal at 100 mg/kg, po measured at 1 hr relative to control; type: functional; procedure, shortened: as §2
Rattus norvegicus [7] = experiment: Antineuropathic pain activity in rat spinal nerve ligation model assessed as effect on cold allodynia by measuring frequency of paw withdrawal at 100 mg/kg, po measured at 1 hr relative to gabapentin; type: functional; procedure, shortened: as §2
Rattus norvegicus [8] = experiment: Antineuropathic pain activity in rat spinal nerve ligation model assessed as effect on mechanical allodynia by measuring frequency of paw withdrawal at 100 mg/kg, po measured at 3 hrs relative to control; type: functional; procedure, shortened: as §2
Rattus norvegicus [9] = experiment: Antineuropathic pain activity in rat spinal nerve ligation model assessed as effect on mechanical allodynia by measuring frequency of paw withdrawal at 100 mg/kg, po measured at 5 hrs relative to control; type: functional; procedure, shortened: as §2
Rattus norvegicus [10] = experiment: Antineuropathic pain activity in rat spinal nerve ligation model assessed as effect on mechanical allodynia by measuring frequency of paw withdrawal at 100 mg/kg, po measured at 3 hrs relative to gabapentin; type: functional; procedure, shortened: as §2
Rattus norvegicus [11] = experiment: Antineuropathic pain activity in rat spinal nerve ligation model assessed as effect on mechanical allodynia by measuring frequency of paw withdrawal at 100 mg/kg, po measured at 5 hrs relative to gabapentin; type: functional; procedure, shortened: as §2
Rattus norvegicus [12] = experiment: Antineuropathic pain activity in rat spinal nerve ligation model assessed as effect on cold allodynia by measuring frequency of paw withdrawal at 100 mg/kg, po measured at 3 hrs relative to control; type: functional; procedure, shortened: as §2
Rattus norvegicus [13] = experiment: Antineuropathic pain activity in rat spinal nerve ligation model assessed as effect on cold allodynia by measuring frequency of paw withdrawal at 100 mg/kg, po measured at 5 hrs relative to control; type: functional; procedure, shortened: as §2
Rattus norvegicus [14] = experiment: Antineuropathic pain activity in rat spinal nerve ligation model assessed as effect on cold allodynia by measuring frequency of paw withdrawal at 100 mg/kg, po measured at 3 hrs relative to gabapentin; type: functional; procedure, shortened: as §2
Rattus norvegicus [15] = experiment: Antineuropathic pain activity in rat spinal nerve ligation model assessed as effect on cold allodynia by measuring frequency of paw withdrawal at 100 mg/kg, po measured at 5 hrs relative to gabapentin; type: functional; procedure, shortened: as §2
[16] = target: T2, Voltage-dependent T-type calcium channel subunit alpha-1G; experiment: Inhibition of Cav3.1 alpha1G (unknown origin) expressed in HEK293 cells by whole-cell patch clamp method; type: cell-based
Procedure, shortened: (§3)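 Whole-cell patch clamp on HEK293 cells expressing Cav3.1 or Cav3.2. T-type currents evoked every 15 s by a 50-ms step from −100 mV to −30 mV. External solution (mM): 140 NaCl, 2 CaCl₂, 10 HEPES, 10 glucose, pH 7.4.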

[17] = target: T1, Voltage-dependent T-type calcium channel subunit alpha-1H; experiment: Inhibition of Cav3.2 alpha1H (unknown origin) expressed in HEK293 cells by whole-cell patch clamp method; type: cell-based; procedure, shortened: as §3
Homo sapiens = organism: Homo sapiens; experiment: Inhibition of N-type Ca2+ channel (unknown origin) at 10 uM by whole-cell patch clamp method relative to control
CYP2D6 = CYP2D6 (Homo sapiens, UniProt P10635); experiment: Inhibition of human CYP2D6 assessed as remaining activity at 10 uM using vivid CYP450 substrate measured after 15 mins by fluorescence assay relative to quinidine; type: ADME; details: probe vivid CYP450 substrate, read-out: Activity
Procedure, shortened: (§4)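 Vivid fluorescence CYP assay: test compound at […] in water, mixed with BACULOSOMES master pre-mix and regeneration system, preincubated 15 min at 37 °C. Reaction started with Vivid substrate and NADPH. Remaining activity read by fluorescence as % of control, triplicate, mean ± SD. Isoform-specific reference inhibitors: α-naphthoflavone (1A2), sulfaphenazole (2C9), quinidine (2D6), ketoconazole (3A4).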

CYP2C9 = CYP2C9 (Homo sapiens, UniProt P11712); experiment: Inhibition of human CYP2C9 assessed as remaining activity at 10 uM using vivid CYP450 substrate measured after 15 mins by fluorescence assay relative to sulfaphenazol; type: ADME; details: probe vivid CYP450 substrate, read-out: Activity; procedure, shortened: as §4
CYP3A4 = CYP3A4 (Homo sapiens, UniProt P08684); experiment: Inhibition of human CYP3A4 assessed as remaining activity at 10 uM using vivid CYP450 substrate measured after 15 mins by fluorescence assay relative to ketoconazole; type: ADME; details: probe vivid CYP450 substrate, read-out: Activity; procedure, shortened: as §4
[18] = Metabolic stability in human liver microsomes assessed as compound remaining at 1 uM in presence of NADPH as cofactor by LC-MS/MS method; type: ADME; details: read-out: Stability
Procedure, shortened: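 Pooled mixed-gender human liver microsomes incubated with compound at 37 °C with NADPH as cofactor. Result given as % parent compound remaining.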

T1 sequence (O95180 whole entry): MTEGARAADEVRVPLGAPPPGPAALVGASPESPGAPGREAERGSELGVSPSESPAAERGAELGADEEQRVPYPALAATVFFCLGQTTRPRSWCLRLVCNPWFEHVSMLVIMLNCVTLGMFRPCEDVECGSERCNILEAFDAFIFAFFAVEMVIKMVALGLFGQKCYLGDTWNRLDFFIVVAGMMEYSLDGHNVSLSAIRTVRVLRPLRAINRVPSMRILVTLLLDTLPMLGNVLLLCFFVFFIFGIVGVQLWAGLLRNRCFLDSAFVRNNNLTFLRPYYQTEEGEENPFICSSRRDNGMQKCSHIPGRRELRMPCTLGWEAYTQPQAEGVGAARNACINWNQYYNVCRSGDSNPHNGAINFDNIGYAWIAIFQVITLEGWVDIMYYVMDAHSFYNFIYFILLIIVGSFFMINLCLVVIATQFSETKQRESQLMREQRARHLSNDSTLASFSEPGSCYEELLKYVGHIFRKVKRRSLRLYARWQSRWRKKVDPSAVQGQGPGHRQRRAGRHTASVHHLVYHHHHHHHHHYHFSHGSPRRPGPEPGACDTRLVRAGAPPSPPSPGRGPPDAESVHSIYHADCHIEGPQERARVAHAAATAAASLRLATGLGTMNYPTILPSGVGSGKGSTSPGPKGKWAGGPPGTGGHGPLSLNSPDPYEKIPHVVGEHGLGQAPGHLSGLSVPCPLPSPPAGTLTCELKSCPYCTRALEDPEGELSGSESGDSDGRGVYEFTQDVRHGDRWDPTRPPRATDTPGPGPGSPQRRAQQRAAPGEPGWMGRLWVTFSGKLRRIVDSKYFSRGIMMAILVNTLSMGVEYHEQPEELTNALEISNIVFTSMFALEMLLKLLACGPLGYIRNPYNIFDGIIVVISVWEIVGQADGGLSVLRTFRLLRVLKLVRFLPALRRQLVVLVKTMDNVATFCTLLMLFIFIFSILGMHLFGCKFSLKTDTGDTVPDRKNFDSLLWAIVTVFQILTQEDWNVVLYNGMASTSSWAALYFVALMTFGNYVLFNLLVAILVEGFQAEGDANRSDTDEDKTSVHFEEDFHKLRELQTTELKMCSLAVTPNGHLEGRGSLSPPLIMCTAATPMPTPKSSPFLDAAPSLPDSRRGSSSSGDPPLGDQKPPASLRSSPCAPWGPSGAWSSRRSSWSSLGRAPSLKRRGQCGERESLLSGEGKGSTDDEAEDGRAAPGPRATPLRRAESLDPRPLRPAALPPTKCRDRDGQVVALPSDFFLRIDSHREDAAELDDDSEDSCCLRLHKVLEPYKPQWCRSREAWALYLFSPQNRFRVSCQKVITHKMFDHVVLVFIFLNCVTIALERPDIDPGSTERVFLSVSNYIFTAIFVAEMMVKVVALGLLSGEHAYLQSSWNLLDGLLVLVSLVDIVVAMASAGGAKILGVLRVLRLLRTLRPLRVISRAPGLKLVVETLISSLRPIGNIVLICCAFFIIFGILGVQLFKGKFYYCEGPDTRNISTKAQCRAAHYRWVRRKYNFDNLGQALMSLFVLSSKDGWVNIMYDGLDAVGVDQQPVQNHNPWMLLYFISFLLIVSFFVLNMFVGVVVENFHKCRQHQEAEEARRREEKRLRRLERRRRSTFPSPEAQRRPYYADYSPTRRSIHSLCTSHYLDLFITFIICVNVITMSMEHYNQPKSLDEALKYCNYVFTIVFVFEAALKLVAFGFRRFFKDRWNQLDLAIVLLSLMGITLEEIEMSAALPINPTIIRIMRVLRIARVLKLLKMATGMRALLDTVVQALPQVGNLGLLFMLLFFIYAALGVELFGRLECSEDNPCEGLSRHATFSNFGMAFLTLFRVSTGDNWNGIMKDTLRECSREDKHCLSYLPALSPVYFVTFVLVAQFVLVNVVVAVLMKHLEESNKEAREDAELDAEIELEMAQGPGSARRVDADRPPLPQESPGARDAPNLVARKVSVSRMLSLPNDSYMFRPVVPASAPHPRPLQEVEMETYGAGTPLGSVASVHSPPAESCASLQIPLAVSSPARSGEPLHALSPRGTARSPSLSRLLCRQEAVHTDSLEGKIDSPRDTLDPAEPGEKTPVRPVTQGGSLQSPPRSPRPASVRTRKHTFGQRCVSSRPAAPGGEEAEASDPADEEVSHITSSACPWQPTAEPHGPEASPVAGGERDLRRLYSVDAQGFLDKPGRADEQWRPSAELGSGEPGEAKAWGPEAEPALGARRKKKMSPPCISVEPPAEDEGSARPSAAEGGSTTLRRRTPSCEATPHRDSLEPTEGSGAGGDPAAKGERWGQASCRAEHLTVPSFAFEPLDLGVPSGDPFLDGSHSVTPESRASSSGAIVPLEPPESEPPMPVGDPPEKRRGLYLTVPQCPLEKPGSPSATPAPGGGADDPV
T2 sequence (O43497 whole entry): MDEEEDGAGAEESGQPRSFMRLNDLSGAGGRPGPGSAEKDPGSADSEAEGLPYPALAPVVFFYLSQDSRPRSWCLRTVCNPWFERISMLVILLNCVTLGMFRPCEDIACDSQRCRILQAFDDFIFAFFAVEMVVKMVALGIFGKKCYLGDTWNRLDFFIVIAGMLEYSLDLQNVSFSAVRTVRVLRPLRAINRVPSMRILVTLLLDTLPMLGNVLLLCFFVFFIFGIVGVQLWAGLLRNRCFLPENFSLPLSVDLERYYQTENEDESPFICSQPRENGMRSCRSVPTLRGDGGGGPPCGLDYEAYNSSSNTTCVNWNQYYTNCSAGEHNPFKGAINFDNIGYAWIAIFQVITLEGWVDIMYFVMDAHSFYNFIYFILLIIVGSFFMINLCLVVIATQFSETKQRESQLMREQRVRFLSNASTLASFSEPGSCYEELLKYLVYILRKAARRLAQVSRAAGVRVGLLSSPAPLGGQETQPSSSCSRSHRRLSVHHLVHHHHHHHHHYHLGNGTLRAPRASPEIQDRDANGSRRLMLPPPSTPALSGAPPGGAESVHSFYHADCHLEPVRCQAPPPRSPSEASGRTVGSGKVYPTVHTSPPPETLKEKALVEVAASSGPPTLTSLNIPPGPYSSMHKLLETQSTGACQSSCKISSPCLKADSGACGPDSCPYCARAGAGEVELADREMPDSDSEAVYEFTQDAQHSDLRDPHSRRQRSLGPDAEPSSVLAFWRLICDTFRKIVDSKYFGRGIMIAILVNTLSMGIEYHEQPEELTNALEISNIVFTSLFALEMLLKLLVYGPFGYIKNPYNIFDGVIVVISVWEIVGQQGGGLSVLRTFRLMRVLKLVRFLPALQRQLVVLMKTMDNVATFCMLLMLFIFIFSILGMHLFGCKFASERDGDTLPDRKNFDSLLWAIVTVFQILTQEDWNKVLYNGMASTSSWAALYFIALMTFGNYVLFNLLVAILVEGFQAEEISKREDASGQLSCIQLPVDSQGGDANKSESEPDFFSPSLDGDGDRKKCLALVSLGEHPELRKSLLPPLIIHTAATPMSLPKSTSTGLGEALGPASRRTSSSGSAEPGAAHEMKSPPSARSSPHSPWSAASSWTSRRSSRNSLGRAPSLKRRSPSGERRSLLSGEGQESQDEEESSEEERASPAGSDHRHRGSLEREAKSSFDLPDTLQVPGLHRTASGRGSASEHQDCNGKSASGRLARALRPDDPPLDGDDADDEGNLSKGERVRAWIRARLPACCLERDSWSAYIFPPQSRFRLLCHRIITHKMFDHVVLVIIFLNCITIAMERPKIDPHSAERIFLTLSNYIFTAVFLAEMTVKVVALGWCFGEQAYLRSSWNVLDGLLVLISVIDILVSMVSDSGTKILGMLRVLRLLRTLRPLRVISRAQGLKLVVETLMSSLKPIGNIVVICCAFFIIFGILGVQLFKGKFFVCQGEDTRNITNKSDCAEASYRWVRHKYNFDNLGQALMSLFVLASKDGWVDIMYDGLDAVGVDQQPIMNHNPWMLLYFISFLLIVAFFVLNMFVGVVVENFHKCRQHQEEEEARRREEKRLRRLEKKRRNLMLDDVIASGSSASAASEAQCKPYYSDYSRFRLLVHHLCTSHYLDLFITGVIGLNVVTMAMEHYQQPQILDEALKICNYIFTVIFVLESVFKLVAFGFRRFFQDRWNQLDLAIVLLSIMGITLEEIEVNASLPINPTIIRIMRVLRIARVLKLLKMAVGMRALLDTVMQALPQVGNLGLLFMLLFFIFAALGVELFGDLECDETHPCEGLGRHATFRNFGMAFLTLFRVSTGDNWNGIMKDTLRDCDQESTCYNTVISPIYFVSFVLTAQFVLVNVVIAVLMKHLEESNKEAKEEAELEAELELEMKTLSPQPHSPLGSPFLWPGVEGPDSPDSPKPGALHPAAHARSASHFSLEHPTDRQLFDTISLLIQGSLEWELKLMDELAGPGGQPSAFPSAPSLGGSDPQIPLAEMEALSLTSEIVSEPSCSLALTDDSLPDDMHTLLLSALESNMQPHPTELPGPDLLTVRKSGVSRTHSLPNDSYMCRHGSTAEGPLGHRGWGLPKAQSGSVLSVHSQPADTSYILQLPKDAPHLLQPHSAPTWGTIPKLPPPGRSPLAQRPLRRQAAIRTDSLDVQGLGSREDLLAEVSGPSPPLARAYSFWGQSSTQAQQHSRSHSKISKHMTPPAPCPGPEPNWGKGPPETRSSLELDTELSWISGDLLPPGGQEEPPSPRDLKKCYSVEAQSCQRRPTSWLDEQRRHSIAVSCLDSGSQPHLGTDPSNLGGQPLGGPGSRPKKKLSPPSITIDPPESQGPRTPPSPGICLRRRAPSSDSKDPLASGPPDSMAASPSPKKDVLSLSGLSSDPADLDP

inhibition [1]: 26.6%
inhibition [2]: 22.6%
Structure (SMILES): Cc1cc(I)ccc1S(=O)(=O)NCc1cc(CC(C)C)n(-c2ccccc2)n1

inhibition [1]: 70%
inhibition [2]: 54.9%
Structure (SMILES): Cc1ccc(F)c(S(=O)(=O)NCc2cc(CC(C)C)n(-c3ccccc3)n2)c1

inhibition [1]: 55.7%
inhibition [2]: 57.6%
Structure (SMILES): CC(C)Cc1cc(CNS(=O)(=O)c2cccc(Cl)c2)nn1-c1ccccc1

inhibition [1]: 25.2%
inhibition [2]: 24.3%
Structure (SMILES): CC(C)Cc1cc(CNS(=O)(=O)c2cccc3ccccc23)nn1-c1ccccc1

inhibition [1]: 61.4%
inhibition [2]: 29.8%
Structure (SMILES): CC(C)Cc1cc(CNS(=O)(=O)c2cccc3cccnc23)nn1-c1ccccc1

inhibition (Rattus norvegicus [3]): 60%
Structure (SMILES): NS(=O)(=O)Cc1noc2ccccc12
inhibition (N1E-115): 40%

Structure (SMILES): COCC(=O)O[C@]1(CCN(C)CCCc2nc3ccccc3[nH]2)CCc2cc(F)ccc2[C@@H]1C(C)C [MIBEFRADIL]
MPE (Rattus norvegicus [4]): 156.75%
MPE (Rattus norvegicus [5]): 17.29%
MPE (Rattus norvegicus [6]): 25.25%
MPE (Rattus norvegicus [7]): 57.37%
MPE (Rattus norvegicus [8]): 41.44%
MPE (Rattus norvegicus [9]): 41.76%
MPE (Rattus norvegicus [10]): 72.78%
MPE (Rattus norvegicus [11]): 92.23%
MPE (Rattus norvegicus [12]): 34.77%
MPE (Rattus norvegicus [13]): 63.33%
MPE (Rattus norvegicus [14]): 43.19%
MPE (Rattus norvegicus [15]): 145.05%

inhibition [1]: 10.4%
inhibition [2]: 55.5%
Structure (SMILES): CC(C)(C)n1nc(CNS(=O)(=O)c2ccccc2)cc1-c1ccccc1

inhibition [1]: 24.9%
inhibition [2]: 19.8%
Structure (SMILES): CC(C)Cc1cc(CNS(=O)(=O)c2ccc3ccccc3c2)nn1-c1ccccc1

IC50 [16]: 12.4 µM
IC50 [17]: 14.6 µM
inhibition [1]: 68.6%
inhibition [2]: 70.5%
inhibition (Homo sapiens): 42.2%
activity at 0.25 h, 10 µM (CYP2D6): 45.2%
activity at 0.25 h, 10 µM (CYP2C9): 45.2%
activity at 0.25 h, 10 µM (CYP3A4): 38.7%
remaining at 1 µM [18]: 88.2%
Structure (SMILES): CC(C)Cc1cc(CNS(=O)(=O)CCc2ccccc2)nn1-c1ccccc1
MPE (Rattus norvegicus [4]): -34.45%
MPE (Rattus norvegicus [5]): -3.8%
MPE (Rattus norvegicus [6]): 3.08%
MPE (Rattus norvegicus [7]): 7%
MPE (Rattus norvegicus [8]): -7.3%
MPE (Rattus norvegicus [9]): -4.68%
MPE (Rattus norvegicus [10]): -12.82%
MPE (Rattus norvegicus [11]): -10.34%
MPE (Rattus norvegicus [12]): 9.07%
MPE (Rattus norvegicus [13]): 3.08%
MPE (Rattus norvegicus [14]): 11.27%
MPE (Rattus norvegicus [15]): 7.05%
